Screening data as filed in PubChem BioAssay.
Rows were chosen to be rich in hits. Some 4% of all compounds tested hit in one or more screens of this group.
OX1R antag-1 – human HCRTR1 antagonism. O43613. CHO/OX1R cells, Fluo-8 calcium fluorescence, orexin A. inhibition, % at 5 µM. actives 0.43% (n = 330,000). AID 434989;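 active = inhibition above its plate's threshold, mean inhibition of all tested compounds on the plate plus 3 SD, cut at about 37% in these data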;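 note: 0% = orexin A challenge wells and 100% = SB-334867-A antagonist wells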
NTR1 agonist – NTR1 (human) agonism | P30989 | NTR1-U2OS beta-arrestin-GFP spot imaging, agonist mode | actives 0.17% (n = 330,000) | activation, % at 20 µM;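 active = activation at or above 40% of the spot to cytoplasm intensity ratio, with at least 20 cells analyzed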;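 note: 0% = DMSO without peptide and 100% = 100 nM NTR1 peptide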
TAAR1 agonist – human TAAR1 agonism. Q96RJ0. CHO RD-HGA16 TAAR1, Fluo-8 calcium fluorescence; vehicle wells 0%, saturating PEA agonist 100%. activation, % at 3 µM. actives 0.99% (n = 360,000). AID 624467;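 active = activation above the mean activation of all test compounds in the run plus 3 SD, cut at about 38% in these data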
Target sequence (Q96RJ0 whole entry, looked up): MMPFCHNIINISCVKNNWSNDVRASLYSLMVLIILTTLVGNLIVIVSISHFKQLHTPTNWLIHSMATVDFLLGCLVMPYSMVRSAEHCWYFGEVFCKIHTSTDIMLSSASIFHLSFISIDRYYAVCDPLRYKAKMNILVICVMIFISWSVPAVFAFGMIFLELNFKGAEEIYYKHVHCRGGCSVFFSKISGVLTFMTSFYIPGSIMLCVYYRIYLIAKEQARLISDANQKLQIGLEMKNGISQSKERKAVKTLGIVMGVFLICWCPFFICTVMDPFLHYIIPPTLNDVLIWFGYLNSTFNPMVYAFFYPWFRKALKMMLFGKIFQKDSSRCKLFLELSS
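Benchmarks: low control DMSO, high control PEA (EC100); System: CHO RD-HGA16 cells carrying human TAAR1 plus Gα16; Detection: Fluo-8 fluorescence, 5 s baseline then 140 s kinetic read; Schedule: 17-24 h plating, Fluo-8 75 min 37 °C, 30 min RT; Read-out basis: % activation from peak over basal fluorescence ratio, DMSO-to-PEA scaled.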
CHO parental Ca – counter-screen: ATP calcium response change in parental CHO cells | actives 0.63% (n = 330,000) | AID 463079 | parental CHO-K1, ATP-induced calcium, Fluo-8 fluorescence | inhibition, % at 5.6 µM;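 active = inhibition above that plate's mean sample inhibition plus 3 SD, cut at about 26% in these data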;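 note: 0% = ATP-challenged DMSO wells and 100% = DMSO wells without ATP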
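Test system: untransfected parental CHO cell line; also added: ATP stimulus; dosing: 5.6 µM, single dose; signal: calcium-sensitive Fluo-8 fluorescence; measure: percent inhibition of ATP-evoked calcium rise, normalized to controls; benchmarks: low control ATP plus DMSO, high control DMSO only; replication: one well per compound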
TAAR1 antagonist – antagonists of human TAAR1. CHO RD-HGA16 TAAR1, Fluo-8 calcium fluorescence, antagonist. inhibition, % at 3 µM. actives 1.5% (n = 360,000). AID 624466;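 active = inhibition above a per-plate cutoff, the mean inhibition of test compounds on that plate plus 3 SD, cut at about 49% in these data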;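 note: 0% = DMSO plus EC80 beta-PEA response and 100% = DMSO alone without agonist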
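test system = CHO RD-HGA16 cells bearing hTAAR1 | replication = singlicate | controls = DMSO-only wells and EC80 β-PEA-stimulated wells | reagent = EC80 β-phenethylamine stimulus | read-out basis = percent inhibition of PEA-evoked calcium signal, max/basal emission ratio | schedule = seeding 17-24 h prior, 75-min 37 °C, 30-min RT dye loading | signal = kinetic Fluo-8 calcium fluorescence measurement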
OX1R antag-2 – blocks the human orexin 1 receptor. O43613. OX1R-expressing cells, FRET antagonist read-out. inhibition, % at 6.6 µM. actives 1.8% (n = 330,000). AID 485270; in the data active = inhibition mostly above about 38%, no sharp cut-off; inactive = mostly below about 40%;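 note: 0% = agonist challenge alone and 100% = reference antagonist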
TAAR1 ag confirm – confirmation of human TAAR1 agonists. shares compounds with TAAR1 agonist. CHO RD-HGA16 TAAR1, Fluo-8 calcium fluorescence; scaled: DMSO 0%, maximal phenethylamine 100%. activation, % at 3 µM. actives 82% (n = 2,400). AID 651783;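 active = activation above a cutoff set at the run's mean compound activation plus 3 SD, cut at about 39% in these data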
Ga16 nonsel ag – nonselective agonism, TAAR1 counter-screen; shares compounds with TAAR1 agonist; CHO-Ga16 parental, Fluo-8 calcium fluorescence; normalized to maximal ATP response, DMSO zero; activation, % at 3 µM; actives 50% (n = 2,400);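 active = activation above the run cutoff, the mean activation over all tested wells plus 3 SD, cut at about 12% in these data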;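 note: 0% = DMSO wells and 100% = maximal ATP response on the peak over basal ratio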
TAAR1 desens – counter-screen for human TAAR1 agonists: agonists that desensitize TAAR1; actives 46% (n = 2,400); inhibition, % at 3 µM; shares compounds with TAAR1 agonist; AID 651951; CHO RD-HGA16 hTAAR1, Fluo-8 calcium, beta-PEA response inhibition;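 active = inhibition above the run cutoff, the mean inhibition of all test compounds plus 3 SD, cut at about 49% in these data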;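 note: beta-PEA stimulus applied at its EC80; loss of beta-PEA calcium signal after compound pretreatment read as receptor desensitization; 0% = DMSO with beta-PEA at EC80 and 100% = DMSO alone without agonist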
Ga16 nonsel ant – nonselective Ga16 antagonism, counter-screen | inhibition, % at 3 µM | CHO-Ga16 ATP-induced calcium, Fluo-8 fluorescence | shares compounds with TAAR1 agonist | actives 39% (n = 2,400);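 active = inhibition above the plate's mean compound inhibition plus 3 SD, computed per plate, cut at about 22% in these data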;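 note: 0% = EC80 ATP with DMSO and 100% = DMSO wells without ATP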
Starred values were filed as active, the others as inactive.

For O=C(Nc1ccc(Cn2ccnc2)cc1)c1cccc(C(F)(F)F)c1 the results were NTR1 agonist 1, TAAR1 agonist 42*, TAAR1 antagonist 31, TAAR1 ag confirm 57*, Ga16 nonsel ag 0, TAAR1 desens 36 and Ga16 nonsel ant 10.
Screening O=C(O)C1CC(=O)N(CCc2ccccc2)C1 (stereo unspecified) returned OX1R antag-1 -18, NTR1 agonist -3, TAAR1 agonist 44*, CHO parental Ca 0, TAAR1 antagonist 17, OX1R antag-2 0, TAAR1 ag confirm 72*, Ga16 nonsel ag 3, TAAR1 desens 0 and Ga16 nonsel ant 6.
`CCCC(=O)NC(=S)Nc1ccc(S(=O)(=O)Nc2ccc(OCC)cc2)cc1` gave OX1R antag-1 13, NTR1 agonist 13, TAAR1 agonist 74*, CHO parental Ca 5, TAAR1 antagonist 34, OX1R antag-2 3, TAAR1 ag confirm 85*, Ga16 nonsel ag 35*, TAAR1 desens 66* and Ga16 nonsel ant 39*.
`O=C(Nc1n[nH]c(=S)s1)c1ccc2ccccc2c1` gave OX1R antag-1 2, NTR1 agonist 1, TAAR1 agonist 57*, CHO parental Ca 15, TAAR1 antagonist 20, OX1R antag-2 3, TAAR1 ag confirm 42*, Ga16 nonsel ag 20*, TAAR1 desens 2 and Ga16 nonsel ant 5.
Cc1ccc(Cn2c(CCC(=O)O)nc3ncccc3c2=O)cc1 was read as NTR1 agonist -1, TAAR1 agonist 3 and TAAR1 antagonist 11.
Screening Cc1cc2c(c(CO)c1CCO)C(=O)[C@@H](C)[C@@H]2O returned OX1R antag-1 3, NTR1 agonist 0, TAAR1 agonist 1, CHO parental Ca -6, TAAR1 antagonist 0 and OX1R antag-2 8.
For C=CCN1C(=O)c2n[nH]c(COC)c2C1c1ccc(C)cc1 (stereo unspecified) the results were TAAR1 agonist 0 and TAAR1 antagonist -23.
`COc1ccccc1OCc1ccc(C(=O)Nc2ccccc2)cc1` gave OX1R antag-1 -12, NTR1 agonist -2, TAAR1 agonist 63*, CHO parental Ca -4, TAAR1 antagonist 57*, OX1R antag-2 8, TAAR1 ag confirm 46*, Ga16 nonsel ag 27*, TAAR1 desens 60* and Ga16 nonsel ant 37*.
For COc1ccccc1S(=O)(=O)Cc1ccc(C(=O)N2CCN(c3ccc(C)cc3)C(C)C2)o1 (stereo unspecified) the results were OX1R antag-1 -41, NTR1 agonist 0, TAAR1 agonist 12, CHO parental Ca -14, TAAR1 antagonist 41 and OX1R antag-2 5.
COc1ccc(CC2=C(O)c3ccccc3C(=O)C2=O)cc1 was read as OX1R antag-1 -1, NTR1 agonist 0, TAAR1 agonist 0, CHO parental Ca -4, TAAR1 antagonist -10 and OX1R antag-2 34.
`FC(F)(F)c1cc(-c2ccco2)nc(NCCc2ccccc2)n1` gave OX1R antag-1 -41, NTR1 agonist 7, TAAR1 agonist 55*, CHO parental Ca -27, TAAR1 antagonist 11, OX1R antag-2 8, TAAR1 ag confirm 83*, Ga16 nonsel ag 1, TAAR1 desens 34 and Ga16 nonsel ant 9.
`NS(=O)(=O)c1ccc(NC(=O)c2cccc3cc4ccccc4nc23)cc1` gave TAAR1 agonist 5 and TAAR1 antagonist 18.
CCOc1ccc(-c2c(C(=O)N/N=C/c3ccc(C)o3)nnn2-c2nonc2N)cc1 was read as OX1R antag-1 -11, NTR1 agonist 5, TAAR1 agonist 32, CHO parental Ca 0, TAAR1 antagonist 22 and OX1R antag-2 13.
`O=C(NCc1ccccc1)[C@H]1CCCN1C(=O)[C@H]1CCCN1C(=O)c1ccccc1` gave TAAR1 agonist 3 and TAAR1 antagonist -42.
For COc1ccc(C(CNC(=O)CNC(=O)c2cccc(C)c2)N2CCCCC2)cc1 (stereo unspecified) the results were TAAR1 agonist 1 and TAAR1 antagonist 0.
COC(=O)CCCC1=CC2=CC(=O)C(C)(OC(=O)c3ccc(Cl)nc3)C(=O)C2=CO1 (stereo unspecified) was read as OX1R antag-1 3, NTR1 agonist -2, CHO parental Ca -10 and OX1R antag-2 6.
Screening COc1ccc(-c2cn[nH]c2-c2ccc(OC)cc2O)cc1 returned OX1R antag-1 -8, NTR1 agonist 2, TAAR1 agonist -1, CHO parental Ca -9, TAAR1 antagonist -10 and OX1R antag-2 9.
CCc1ccc(/C=N/NC(=O)c2nnn(-c3nonc3N)c2CN2CCOCC2)cc1 was read as OX1R antag-1 -12, NTR1 agonist 4, TAAR1 agonist 63*, CHO parental Ca 0, TAAR1 antagonist 3, OX1R antag-2 23, TAAR1 ag confirm 59*, Ga16 nonsel ag 52*, TAAR1 desens 20 and Ga16 nonsel ant 16.
CCCCc1nnc2c(N(C)S(=O)(=O)c3ccc(C)cc3)nc3ccccc3n12 was read as OX1R antag-1 -24, NTR1 agonist 2, TAAR1 agonist 57*, CHO parental Ca -12, TAAR1 antagonist -8, OX1R antag-2 -1, TAAR1 ag confirm 0, Ga16 nonsel ag 0, TAAR1 desens 2 and Ga16 nonsel ant 8.
Screening CCN(Cc1ccncc1)Cc1c(O)ccc2ccccc12 returned TAAR1 agonist 53*, TAAR1 antagonist -7, TAAR1 ag confirm 55*, Ga16 nonsel ag 2, TAAR1 desens 21 and Ga16 nonsel ant 7.
